Results on 17 molecules are retold here after ChEMBL document CHEMBL4251648, “Synthesis and bioevaluation and doking study of 1H-pyrrolo[2,3-b]pyridine derivatives bearing aromatic hydrazone moiety as c-Met inhibitors” (Eur J Med Chem, 2018).

Common to all, as to assay type: functional, cell-based
One assay concerns A549. The assay is described as follows: Antiproliferative activity against human A549 cells after 72 hrs by MTT assay. The method in brief: (§1)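 Cells grown in MEM with 10% FBS. About 4×10³ cells per well, pre-incubated 24 h at 37°C in 5% CO₂. Compound added at final concentrations, then 72 h. MTT added at 5 µg/mL final for 4 h at 37°C. Tested three times; IC50 taken as the average of […] determinations.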

For the next assay, the system named is HepG2. The assay is described as follows: Antiproliferative activity against human HepG2 cells after 72 hrs by MTT assay. The method in brief:
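Cells grown in MEM with 10% FBS. About 4×10³ cells per well, pre-incubated 24 h at 37°C in 5% CO₂. Compound added at final concentrations, then 72 h. MTT added at 5 µg/mL final for 4 h at 37°C. Formazan dissolved in DMSO and read at 492 nm against 630 nm reference. Tested three times; IC50 taken as the average of […] determinations.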

The next assay concerns MCF7. The assay is described as follows: Antiproliferative activity against human MCF7 cells after 72 hrs by MTT assay. In short, it runs like this: as §1
For a further assay, the system named is PC-3. Kind of assay: Antiproliferative activity against human PC3 cells after 72 hrs by MTT assay. The method in brief: as §1
Setting [1] is: Homo sapiens, A549, 72 h, read-out: IC50.
Setting [2] is: Homo sapiens, HepG2, 72 h, read-out: IC50.
Setting [3] is: Homo sapiens, MCF7, 72 h, read-out: IC50.
The mark [4] stands for this setting: Homo sapiens, PC-3, 72 h, read-out: IC50.

For `CN1CCN(CCCn2cccc2/C=N/NC(=O)Nc2ccc(Oc3ccnc4[nH]ccc34)cc2)CC1`, the IC50 in the assay on A549 (setting [1]) is 1.64 µM; in the assay with HepG2 (setting [2]), 2.76 µM; in the assay with MCF7 (setting [3]), 4.28 µM; in the assay with PC-3 (setting [4]), 3.74 µM.

On to `COc1ccc(/C=N/NC(=O)Nc2ccc(Oc3ccnc4[nH]ccc34)cc2)cc1`, for which the IC50 with A549 (setting [1]) is 4.3 µM; in the assay with HepG2 (setting [2]), 9.74 µM; in the assay on MCF7 (mcf7) it was “Not Active”; in the assay on PC-3 (pc-3), “Not Active”.

In the case of `CN(C)CCCn1cccc1/C=N/NC(=O)Nc1ccc(Oc2ccnc3[nH]ccc23)cc1`, the IC50 with A549 (setting [1]) was determined as 2.66 µM; in the assay on HepG2 (setting [2]) it was 4.19 µM; in the assay with MCF7 (setting [3]), 9.14 µM; in the assay with PC-3 (setting [4]), 5.15 µM.

Turning to `O=C(N/N=C/c1cccc(Cl)c1Cl)Nc1ccc(Oc2ccnc3[nH]ccc23)cc1`, the IC50 result in the assay on A549 (a549), in the assay with HepG2 (hepg2), with MCF7 (mcf7) and in the assay with PC-3 (pc-3) was “Not Active” throughout.

For the molecule `O=C(N/N=C/c1ccccc1)Nc1ccc(Oc2ccnc3[nH]ccc23)c(F)c1`, the IC50 with A549 (setting [1]) worked out at 2.5 µM; with HepG2 (setting [2]), 0.64 µM; in the assay on MCF7 (setting [3]), 2.38 µM; with PC-3 (setting [4]) it was 7.94 µM.

For `COc1ccc(/C=N/NC(=O)Nc2ccc(Oc3ccnc4[nH]ccc34)cc2)c(OC)c1OC`, the IC50 is 3.34 µM with A549 (setting [1]), 2.96 µM with HepG2 (setting [2]), “Not Active” with MCF7 (mcf7) and 27.6 µM in the assay with PC-3 (setting [4]).

For the molecule `O=C(N/N=C/c1cccc(Cl)c1Cl)Nc1ccc(Oc2ccnc3[nH]ccc23)c(F)c1`, the IC50 result with A549 (a549), in the assay on HepG2 (hepg2), with MCF7 (mcf7) and in the assay on PC-3 (pc-3) was “Not Active” in each case.

As for `O=C(N/N=C/c1cccn1CCCN1CCOCC1)Nc1ccc(Oc2ccnc3[nH]ccc23)cc1`, the IC50 in the assay with A549 (setting [1]) was 2.24 µM; in the assay with HepG2 (setting [2]), 1.69 µM; in the assay on MCF7 (mcf7), “Not Active”; with PC-3 (setting [4]), 14.7 µM.

Consider `O=C(N/N=C/c1ccc([N+](=O)[O-])cc1)Nc1ccc(Oc2ccnc3[nH]ccc23)c(F)c1`, for which the IC50 was determined as 0.02 µM in the assay on A549 (setting [1]), 3.03 µM with HepG2 (setting [2]), 4 µM in the assay with MCF7 (setting [3]) and 0.15 µM in the assay on PC-3 (setting [4]).

As for `O=C(N/N=C/c1ccccc1)Nc1ccc(Oc2ccnc3[nH]ccc23)cc1`, the IC50 in the assay on A549 (setting [1]) is 17.2 µM; with HepG2 (setting [2]) it was 0.75 µM; in the assay with MCF7 (setting [3]), 1.51 µM; in the assay on PC-3 (setting [4]) it was 10.2 µM.

As for `O=C(N/N=C/c1cccn1CCN1CCOCC1)Nc1ccc(Oc2ccnc3[nH]ccc23)c(F)c1`, the IC50 was determined as 3.41 µM in the assay on A549 (setting [1]), 11.9 µM in the assay on HepG2 (setting [2]) and 2.45 µM in the assay on PC-3 (setting [4]).

`N#Cc1ccc(/C=N/NC(=O)Nc2ccc(Oc3ccnc4[nH]ccc34)c(F)c2)cc1`: the IC50 with A549 (setting [1]) is 1.36 µM; in the assay with HepG2 (setting [2]), 0.85 µM; with MCF7 (mcf7), “Not Active”; in the assay with PC-3 (setting [4]) it was 9.03 µM.

Consider `O=C(N/N=C/c1cccn1CCN1CCOCC1)Nc1ccc(Oc2ccnc3[nH]ccc23)cc1`, for which the IC50 turned out to be 3.88 µM in the assay with A549 (setting [1]), 9.94 µM with HepG2 (setting [2]) and 1.65 µM with PC-3 (setting [4]).

As to `CN(C)CCn1cccc1/C=N/NC(=O)Nc1ccc(Oc2ccnc3[nH]ccc23)c(F)c1`, the IC50 result in the assay on A549 (a549) is “Not Active”; in the assay with HepG2 (setting [2]) it was 8.98 µM; with PC-3 (setting [4]) it was 1.6 µM.

`CCN(CC)CCn1cccc1/C=N/NC(=O)Nc1ccc(Oc2ccnc3[nH]ccc23)cc1`: the figures for the IC50 in the assay on A549 (setting [1]), in the assay with HepG2 (setting [2]) and in the assay with PC-3 (setting [4]) were 3.57 µM, 5.88 µM and 1.37 µM, respectively.

Take `O=C(N/N=C/c1ccc(O)cc1Br)Nc1ccc(Oc2ccnc3[nH]ccc23)cc1`: the IC50 is 5.08 µM in the assay on A549 (setting [1]), “Not Active” with MCF7 (mcf7) and “Not Active” in the assay with PC-3 (pc-3).

For the molecule `CN(C)CCn1cccc1/C=N/NC(=O)Nc1ccc(Oc2ccnc3[nH]ccc23)cc1`, the values for the IC50 entry in the assay with A549 (a549), in the assay with HepG2 (hepg2) and in the assay on PC-3 (setting [4]) were “Not Active”, “Not Active” and 3.93 µM, respectively.
